Compound activity deposited in PubChem by The Scripps Research Institute Molecular Screening Center.
The list is not random: actives were taken first. Their share in the collection is about 3%.
S1P1 ag-PAM = agonists and agonism potentiators of human S1P1 receptor | P21453 | S1P1 CRE-bla cells, forskolin, beta-lactamase FRET, potentiator mode; S1P1 agonist co-added at EC20, 2 nM; 100% = saturating reference agonist, 0% = basal | activation, % at 9.5 µM | hit rate 0.57% among 56,000;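 active = activation above a cutoff set at the mean activation of all tested compounds plus 3 SD, cut at about 54% in these data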;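 note: forskolin at 4 µM as EC80 and the EC20 agonist is SEW2871; 100% = SEW2871 at its EC100 plus forskolin at EC80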
Target sequence (P21453 whole entry, looked up): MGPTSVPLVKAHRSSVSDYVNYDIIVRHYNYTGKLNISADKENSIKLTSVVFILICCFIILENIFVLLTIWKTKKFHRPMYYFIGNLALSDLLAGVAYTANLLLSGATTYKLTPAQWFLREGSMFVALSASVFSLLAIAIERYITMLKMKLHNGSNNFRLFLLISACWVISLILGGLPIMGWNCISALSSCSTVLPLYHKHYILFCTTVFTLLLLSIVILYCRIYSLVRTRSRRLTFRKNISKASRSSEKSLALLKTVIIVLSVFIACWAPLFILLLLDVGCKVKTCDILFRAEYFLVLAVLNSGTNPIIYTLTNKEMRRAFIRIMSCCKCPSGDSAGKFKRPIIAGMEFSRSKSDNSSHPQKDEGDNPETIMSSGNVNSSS
S1P3 ag = activates the human S1P3 receptor; S1P3 NFAT-BLA reporter cells, agonism, FRET ratio; relative to 1 µM S1P, basal subtracted; activation, % at 4.5 µM; hit rate 0.1% among 60,000; AID 373;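 active = activation above the screen-wide mean plus 3 SD, cut at about 4.5% in these data, passing the limit was not always enough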
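Assay system: stable CHO line with human S1P3, Gα16, NFAT-BLA reporter; Detection: FRET β-lactamase substrate fluorescence, excitation 405 nm, 460/535 nm emission ratio, background-subtracted; Read-out: percent activation versus median 1 µM S1P response, basal-subtracted, per plate; Incubation: cells plated overnight, compound 4 h 37 °C, substrate 2 h RT.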
HTR1E agonist = 5-HT1E (human) receptor agonism | P28566 | CHO 5-HT1E Ga15 NFAT-bla reporter, FRET; 0% DMSO wells, 100% control agonist wells | activation, % at 6 µM | hit rate 0.69% among 65,000;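 active = activation above a set limit, the screen-wide mean activation plus 3 SD, cut at about 8.5% in these data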;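 note: 100% = positive control agonist at 1 µM giving full maximal response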
5-HT1A blocker = 5-HT1a (human) receptor antagonism; hit rate 0.68% among 62,000; inhibition, % at 10 µM; P08908; CHO 5-HT1a Ga15 NFAT-bla reporter, antagonist mode;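 active = inhibition above the mean of all tested compounds plus 3 SD, cut at about 43% in these data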;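 note: receptor stimulated by 5-CT agonist at 100 nM near EC80; beta-lactamase reporter measured by ratiometric fluorescence of a cleavable substrate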
HTR1E antagonist = antagonists of human 5-HT1E serotonin receptor. hit rate 0.99% among 65,000. inhibition, % at 6 µM. P28566. CHO 5-HT1E Ga15 NFAT-bla reporter, FRET, antagonist. AID 571;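 active = inhibition above a set limit, the mean inhibition across every tested compound plus 3 SD, cut at about 29% in these data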;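 note: signal is the 460 over 535 nm emission ratio of beta-lactamase substrate; 0% = agonist plus DMSO wells and 100% = wells without agonist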
5HT1a ag = 5-HT1a (human) receptor agonism; hit rate 0.56% among 65,000; activation, % at 10 µM; P08908; CHO 5-HT1a Ga15 NFAT-bla reporter, FRET ratio; 0% basal, 100% maximal reference agonist;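 active = activation above the screen-wide mean activation plus 3 SD, cut at about 19% in these data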;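 note: 0% = DMSO wells and 100% = 5-CT at EC100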
Active calls of the source: *.

What do the screens show for `Cc1cccc(N2CCN(C(=O)Cc3c(C(=O)O)[nH]c4ccc(Cl)cc34)CC2)c1C`?
S1P1 ag-PAM: -61; S1P3 ag: -1; HTR1E agonist: 60*; 5-HT1A blocker: -4; HTR1E antagonist: -5; 5HT1a ag: -3

How did CCCSC1=C(C#N)C(c2ccc(OC)cc2)C2=C(CC(C)(C)CC2=O)N1 (stereo unspecified) do in these assays?
S1P1 ag-PAM: -4; S1P3 ag: 0; HTR1E agonist: 1; HTR1E antagonist: 50*; 5HT1a ag: -1

How did O=C(NCC1CCCO1)C1C2C=CC3(CN(Cc4cccs4)C(=O)C13)O2 (stereo unspecified) do in these assays?
S1P1 ag-PAM: -11; S1P3 ag: -1; HTR1E agonist: 29*; 5-HT1A blocker: 7; HTR1E antagonist: 2; 5HT1a ag: -1

What do the screens show for `CCOC(=O)c1ccc(CNC(=O)c2cc(C(C)(C)C)oc2C)o1`?
S1P1 ag-PAM: 14; S1P3 ag: 0; HTR1E agonist: -1; 5-HT1A blocker: 5; HTR1E antagonist: -1; 5HT1a ag: -3

How did CCc1ccc(NC(=O)Cn2c(SC)nc3ccccc32)cc1 do in these assays?
S1P1 ag-PAM: 9; S1P3 ag: -1; HTR1E agonist: 54*; 5-HT1A blocker: 13; HTR1E antagonist: -6; 5HT1a ag: -2

What do the screens show for `Cc1cc(C)nc(SC2=CS(=O)(=O)c3ccccc32)n1`?
S1P1 ag-PAM: 43; S1P3 ag: -1; HTR1E agonist: 1; 5-HT1A blocker: 28; HTR1E antagonist: 28; 5HT1a ag: 0

Results for Cc1cccc(N2CC34C=CC(O3)C(C(=O)O)C4C2=O)c1 (stereo unspecified) ?
S1P1 ag-PAM: 0; S1P3 ag: -1; HTR1E agonist: 0; 5-HT1A blocker: -6; HTR1E antagonist: 2; 5HT1a ag: -4

Results for COc1cc(NS(C)(=O)=O)c(OC)cc1NC(=O)c1ccccc1 ?
HTR1E agonist: 1; 5-HT1A blocker: 7; HTR1E antagonist: -2; 5HT1a ag: -3

Results for c1ccc(-c2csc3ncn4cnnc4c23)cc1 ?
S1P1 ag-PAM: 1; S1P3 ag: -1; HTR1E agonist: 0; 5-HT1A blocker: 9; HTR1E antagonist: 32*; 5HT1a ag: -2

Results for Cc1ccc(S(=O)(=O)N2CCCN(S(=O)(=O)c3ccc(C)cc3)CC2)cc1 ?
S1P3 ag: 0; HTR1E agonist: 19*; 5-HT1A blocker: 4; HTR1E antagonist: 1; 5HT1a ag: 1

Results for Cc1noc(C)c1CSc1nc2ccccc2c(=O)n1-c1ccccc1 ?
S1P1 ag-PAM: 14; S1P3 ag: 0; HTR1E agonist: 0; 5-HT1A blocker: 31; HTR1E antagonist: 21; 5HT1a ag: 1

How did O=S(=O)(c1ccc2oc3ccc(S(=O)(=O)N4CCCC4)cc3c2c1)N1CCCC1 do in these assays?
S1P1 ag-PAM: -5; S1P3 ag: 0; HTR1E agonist: 0; 5-HT1A blocker: -6; HTR1E antagonist: -6; 5HT1a ag: -2

What do the screens show for `CCn1nnc(-c2ccccc2NC(=O)c2ccc(-n3cnnn3)cc2)n1`?
S1P1 ag-PAM: -14; S1P3 ag: -1; HTR1E agonist: 1; 5-HT1A blocker: 4; HTR1E antagonist: 9; 5HT1a ag: 0

How did CCOC(=O)N1CCC(Nc2c(-c3ccc(C)c(C)c3)c(=O)c2=O)CC1 do in these assays?
S1P1 ag-PAM: 20; S1P3 ag: 1; HTR1E agonist: 0; 5-HT1A blocker: 3; HTR1E antagonist: 1; 5HT1a ag: -3

Results for CCOC(=O)c1c(C)[nH]c(C(=O)COC(=O)c2cnc(C)cn2)c1C ?
S1P1 ag-PAM: 15; S1P3 ag: 0; HTR1E agonist: 0; 5-HT1A blocker: 16; HTR1E antagonist: 0; 5HT1a ag: -1

What do the screens show for `COC(=O)c1ccc(CSc2ncnc3c2nnn3-c2ccc(F)cc2)o1`?
S1P1 ag-PAM: -20; S1P3 ag: 0; HTR1E agonist: -1; 5-HT1A blocker: -18; HTR1E antagonist: -6; 5HT1a ag: -3

How did CC(C)CNc1nc2c(c(=O)n(C)c(=O)n2C)n1Cc1cccc(Br)c1 do in these assays?
S1P1 ag-PAM: -12; S1P3 ag: -4; HTR1E agonist: 0; HTR1E antagonist: -11; 5HT1a ag: -1

Results for C=CCn1c(N)c(C(=O)Nc2ccccc2)c2nc3ccccc3nc21 ?
S1P1 ag-PAM: -60; S1P3 ag: 4; HTR1E agonist: 6; HTR1E antagonist: 1; 5HT1a ag: 27*

What do the screens show for `COCCCNC(=O)c1c(N)n(/N=C/c2cccnc2)c2nc3ccccc3nc12`?
S1P1 ag-PAM: -16; S1P3 ag: -2; HTR1E agonist: 0; HTR1E antagonist: -1; 5HT1a ag: 7

Results for Cc1cccc(N2CCN(C(=O)CCn3c(=O)[nH]c4ccccc4c3=O)CC2)c1C ?
S1P1 ag-PAM: 8; S1P3 ag: 0; HTR1E agonist: 0; 5-HT1A blocker: -18; HTR1E antagonist: -9; 5HT1a ag: 2

Results for CC1(C)CC(=O)C2=C(C1)Nc1ccccc1NC2c1nc2ccccc2[nH]1 (stereo unspecified) ?
S1P1 ag-PAM: 1; S1P3 ag: 0; HTR1E agonist: 0; 5-HT1A blocker: -6; HTR1E antagonist: 34*; 5HT1a ag: 0

Results for Cc1cccc(C)c1OCC(O)CN (stereo unspecified) ?
S1P1 ag-PAM: 7; S1P3 ag: 0; HTR1E agonist: 24*; 5-HT1A blocker: -3; HTR1E antagonist: 3; 5HT1a ag: -4

Results for C=CCOc1cccc(C2C(C(=O)c3ccco3)=C(O)C(=O)N2CCN(CC)CC)c1 (stereo unspecified) ?
S1P1 ag-PAM: -11; S1P3 ag: 0; HTR1E agonist: 0; 5-HT1A blocker: 0; HTR1E antagonist: -6; 5HT1a ag: 20*

Results for Cc1cccc(-c2cc3nc4c(c(N5CCCC(O)C5)n3n2)CCC4)c1 (stereo unspecified) ?
S1P1 ag-PAM: -8; S1P3 ag: -1; HTR1E agonist: 0; 5-HT1A blocker: 20; HTR1E antagonist: 50*; 5HT1a ag: -2

What do the screens show for `Cc1cc(NC(=O)COC(=O)c2ccc(S(=O)(=O)N3CCCc4ccccc43)cc2)no1`?
S1P1 ag-PAM: -7; S1P3 ag: -1; HTR1E agonist: -1; 5-HT1A blocker: 11; HTR1E antagonist: 32*; 5HT1a ag: -4

How did O=C(COC(=O)c1ccccc1S(=O)(=O)N1CCCCC1)NCC(F)(F)F do in these assays?
S1P1 ag-PAM: 12; S1P3 ag: 1; HTR1E agonist: -1; 5-HT1A blocker: 12; HTR1E antagonist: 29*; 5HT1a ag: -5
